Assay: Inhibition of soybean 15-lipoxygenase
Design: species or system Glycine max
Method in brief: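 Soybean 15-lipoxygenase (final 167 U/mL) in 0.1 M borate buffer pH 9, linoleic acid substrate (final 134 μM), 20 ± 1 °C. Compounds added in DMSO (final 1%), DMSO-only controls, inhibitor plus substrate as blank. Absorbance at 234 nm read for 60 s after enzyme addition. Enzyme kept on ice. At least six control tubes and triplicate tubes per inhibitor. IC50 by linear interpolation around 50% activity, mean ± SD.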

Row | IC50 [µM] | Compound
1 | 10.1 | C=CCOc1ccc(NC(=O)c2ccc(C)cc2)cc1
2 | 38.2 | C=CCc1ccc(O)c(OC)c1 [EUGENOL]
3 | 8.8 | C=CCOc1ccc(NC(=O)c2ccc(Cl)cc2)cc1
4 | 7 | C=CCc1ccc(OC(=O)c2ccccc2)c(OC)c1 [EUGENYL BENZOAT]
5 | 3.8 | C=CCOc1ccc(NC(=O)c2ccc(F)cc2)cc1
6 | 96.1 | C=CCc1ccc(OC)c(OC)c1 [METHYLEUGENOL]
7 | 0.67 | C=CCOc1ccc(NC(=O)C23CC4CC(CC(C4)C2)C3)cc1
8 | 6.2 | C=CCOc1ccc(OC(=O)c2ccccc2)cc1

The next lines start with the compound.

Row | Compound | IC50 [µM]
9 | C=CCc1ccc(OC)cc1 [ESTRAGOLE] | 64.1
10 | C=CCOc1ccc(NC(=O)C(C)C)cc1 | 12.9
11 | C=CCOc1ccc(NC(=O)c2cccc(Cl)c2)cc1 | 8.1
12 | C=CCOc1ccc(NC(=O)C2CCCCC2)cc1 | 6.4
13 | C=CCOc1ccc(NC(=O)c2ccc(OC)cc2)cc1 | 13.8
14 | C=CCOc1ccc(NC(=O)c2cccc(C)c2)cc1 | 6.7
15 | C=CCOc1ccc(NC(=O)C2CC2)cc1 | 6.1
16 | C=CCc1ccc(OC(=O)c2ccccc2)cc1 | 6.7
17 | C=CCOc1ccc(NC(=O)C2CCC2)cc1 | 2.2
18 | C=CCOc1ccc(NC(=O)c2cccc(OC)c2)cc1 | 17
19 | C=CCOc1ccc(NC(=O)C2CCCC2)cc1 | 4.1
20 | C=CCOc1ccc(NC(=O)c2ccccc2)cc1 | 3.3
21 | C=CCOc1ccc(NC(=O)c2cccc(F)c2)cc1 | 5.6

Source: ChEMBL document CHEMBL1152697, “Design, synthesis and SAR studies of 4-allyoxyaniline amides as potent 15-lipoxygensae inhibitors” (Bioorg Med Chem, 2009)
